Published values of several laboratories.
Each line is one published result; the experiments were not run side by side.
Target: High affinity nerve growth factor receptor (NTRK1, Homo sapiens, UniProt P04629)

Structure (SMILES)	test	setting	measurement	result
COc1cc(Nc2ncc(F)c(Nc3ccc4c(n3)NC(=O)C(C)(C)O4)n2)cc(OC)c1OC	binding	10 µM	inhibition	100%
C#Cc1n[nH]c2c(-c3cn([C@@H](C)c4ccccn4)c(=O)[nH]c3=O)cc(F)cc12	enzyme activity, inhibitor	0.1 µM	inhibition	11.2%
Cn1cc(-c2cc(F)cc(N3CCn4c(cc5c4CCCC5)C3=O)c2CO)cc(Nc2ccc(N3CCN(C4COC4)CC3)cn2)c1=O	enzyme activity, inhibitor	0.1 µM	inhibition	15%
Cn1cncc1[C@](O)(COc1ccc(C#N)cc1-c1ccc(OC(F)(F)F)cc1)c1ccc(C#N)cc1	cell-free assay, competition with immobilised ligand	1 µM	remaining binding	91%
Cn1cc(-c2cccc(N3CCc4c(sc5c4CC(C)(C)C5)C3=O)c2CO)cc(Nc2ccncn2)c1=O	enzyme activity, inhibitor	1 µM	inhibition	11%
COc1ncccc1-c1cnn2ccc(N3CCN(C(=O)OC(C)C)CC3)nc12	binding, competition with immobilised ligand	1 µM	remaining binding	61%
C#Cc1n[nH]c2c(-c3cn([C@@H](C)c4ccccc4)c(=O)[nH]c3=O)cc(F)cc12	enzyme activity, inhibitor	0.1 µM	inhibition	5%
CC(C)(C)c1cc(C=C(C#N)C#N)cc(Br)c1O	enzyme activity, inhibitor	0.5 µM	remaining activity	100%
Nc1ncc(-c2nc(N3CCOCC3)nc(N3CCOCC3)n2)c(C(F)F)n1	cell-free assay, competition with immobilised ligand	10 µM	remaining binding	78%
O=c1[nH]c2ccccc2n1C1CCN(Cc2ccc(-c3[nH]c4cc5ncnc5cc4nc3-c3ccccc3)cc2)CC1	cell-free assay	0.5 µM	remaining signal	99.4%
Cc1nn(C)cc1-c1nc2c(N3CCN(Cc4ccc(Cl)cc4)CC3)c(Cl)cnc2[nH]1	binding, competition with immobilised ligand	1 µM	remaining binding	80%
